Structures are written as SMILES.

Assay [1] addresses T1, Hypoxia inducible factors; HIF-1-alpha, HIF-2-alpha (Homo sapiens, UniProt Q16665+Q99814). The assay can be described thus: Inhibition of hypoxia-induced HIF1 activation in human T47D cells by reporter gene assay. Format: cell-based. In short, it runs like this:
(§1)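 Luciferase reporter cells (T47D or PC-3) transfected, treated with compound and exposed to hypoxia (1% O2:5% CO2:94% N2). Normoxic comparison at 5% CO2:95% air. Compounds from 10 mM isopropanol stocks, tested up to 30 μM. Luciferase activity measured.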
(In general: In a reporter assay the amount or activity of a reporter protein is the signal.)

Assay [2] concerns T47D. Description: Cytotoxicity against human T47D cells after 48 hrs by neutral red assay. Format: functional, cell-based. In short, it runs like this: (§2)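 Cells kept in DMEM/F12 with 10% FBS and antibiotics at 37° C, 5% CO2:95% air. Plated at 30,000 cells/well and grown 24 h. Compounds diluted in serum-free DMEM/F12 and added (n = 3). Incubated 48 h at 37° C under normoxia. Viability read by neutral red at OD540. % inhibition = 1 - OD540(treated)/OD540(control). Highest concentration tested 30 μM.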

For assay [3], the system named is MDA-MB-231. Description: Cytotoxicity against human MDA-MB-231 cells after 48 hrs by neutral red assay. The conditions noted are these: MDA-MB-231, 48 h. In kind it is functional, cell-based. In a few lines: as §2
Assay [4] has as its target T1, Hypoxia inducible factors; HIF-1-alpha, HIF-2-alpha. The assay can be described thus: Inhibition of hypoxia-induced HIF1 activation in human PC3 cells by reporter gene assay. Format: cell-based. The note with it: pc-3. In short, it runs like this:
as §1

Assay [5] has the same target. Description: Inhibition of 1,10 phenanthroline-induced HIF1 activation in human T47D cells by reporter gene assay. Format: cell-based. In a few lines:
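Transfected T47D luciferase reporter cells. HIF-1 induced with the hypoxia mimetic 1,10-phenanthroline at 10 μM. Compounds from 10 mM isopropanol stocks, tested up to 30 μM. HIF-1 activity read as luciferase activity.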

The subject of assay [6] is DU-145. Description: Cytotoxicity against human DU145 cells after 48 hrs by neutral red assay. Format: functional, cell-based. The conditions noted are these: DU-145, 48 h. In a few lines: as §2
Assay [7] relates to PC-3. Description: Cytotoxicity against human PC-3 cells after 48 hrs by neutral red assay. In kind it is functional, cell-based. The note with it: PC-3, 48 h. In a few lines:
as §2

Regarding `C=C1CC[C@@H]2OC(C)(C)[C@H](OC(C)=O)CC[C@@]2(C)[C@@H]1CC[C@]1(O)[C@@H](C)CC[C@@H]2OC(C)(C)C(=O)CC[C@]21C`, the IC50 in assay [1] was 20 µM; in assay [2], 22 µM; in assay [3] it was greater than 30 µM; in assay [4], greater than 30 µM; in assay [5] it was greater than 30 µM; in assay [6], greater than 30 µM. Besides, the IC50 in assay [7] was greater than 30 µM.
For `C[C@H]1CC[C@@H]2OC(C)(C)C(=O)CC[C@@]2(C)[C@@]12O[C@H]([C@@]1(C)CC[C@@H]3OC(C)(C)C(=O)CC[C@]31C)C[C@H]2O`, the IC50 in assay [1], in assay [2], in assay [3], in assay [4], in assay [5] and in assay [6] was greater than 30 µM in each case. The compound also displayed a concentration for half-maximal inhibition (IC50) in assay [7] greater than 30 µM.
For `CC(C)C(=O)CC[C@@]1(C)[C@@H]2CC[C@H](C)[C@@]1(CC[C@@]1(C)C3=CC[C@@H](O)C(C)(C)O[C@@H]3CC[C@H]1C)O2` [SODWANONE W], the IC50 in assay [1], in assay [2], in assay [3], in assay [6] and in assay [7] was greater than 30 µM in each case.
Take `CC1=C(CC[C@H]2[C@]3(C)CCC(=O)C(C)(C)O[C@H]3CC[C@]2(C)O)[C@@]2(C)CCC(=O)C(C)(C)C2=C(O)C1=O` [SODWANONE A]: the half-inhibitory concentration (IC50) is 20 µM in assay [1]; greater than 30 µM in assay [2]; greater than 30 µM in assay [3]; greater than 30 µM in assay [4]; greater than 30 µM in assay [5]; greater than 30 µM in assay [6]. Besides, in assay [7], the IC50 is greater than 30 µM.
Take `CC1=C(CC[C@@H]2[C@H](C)CC[C@@H]3OC(C)(C)C(=O)CC[C@]32C)[C@@]2(C)CCC(=O)C(C)(C)C2=C(O)C1=O` [SODWANONE B]: the IC50 in assay [1], in assay [2], in assay [3], in assay [4], in assay [5] and in assay [6] was greater than 30 µM in each case. In addition, in assay [7], the IC50 is greater than 30 µM.
For `CC1=C(CCC23CCC(=O)C(C)(C)C2=C(O)C(=O)C(C)=C3C)[C@]2(C)CCC(=O)C(C)(C)O[C@H]2CC1` (stereo partly drawn) [SODWANONE U], the IC50 in assay [1], in assay [2], in assay [3], in assay [4], in assay [5] and in assay [6] was greater than 30 µM each time. In assay [7], this compound came in with an IC50 greater than 30 µM.
In the case of `C[C@H]1CC[C@@H]2OC(C)(C)C(=O)CC[C@@]2(C)[C@]12CC[C@@H]([C@@]1(C)CC[C@@H]3OC(C)(C)C(=O)CC[C@]31C)O2` [YARDENONE], the IC50 in assay [1], in assay [2], in assay [3], in assay [6] and in assay [7] was greater than 30 µM throughout.
Take `C=C1CC[C@@H]2OC(C)(C)[C@H](O)CC[C@@]2(C)[C@@H]1CC[C@]1(O)[C@@H](C)CC[C@@H]2OC(C)(C)C(=O)CC[C@]21C`: the IC50 in assay [1] is 25 µM; in assay [2] it was greater than 30 µM; in assay [3], greater than 30 µM; in assay [4], greater than 30 µM; in assay [5], greater than 30 µM; in assay [6] it was greater than 30 µM. Besides, the IC50 in assay [7] is greater than 30 µM.
`CC1=C(CCC2=C(C)C(=O)C(O)=C3C(C)(C)C(=O)CC[C@]23C)[C@]2(C)CCC(=O)C(C)(C)O[C@H]2CC1` [10,11-DIHYDROSODWANONE B]: the concentration for half-maximal inhibition (IC50) in assay [1] was 20 µM; in assay [2], greater than 30 µM; in assay [3], greater than 30 µM; in assay [4], greater than 30 µM; in assay [5] it was 30 µM; in assay [6] it was greater than 30 µM. Also, the IC50 in assay [7] was greater than 30 µM.
Regarding `CC1=C(CCC2=C(C)CC[C@@H]3OC(C)(C)[C@H](O)CC[C@@]23C)[C@]2(C)CCC(=O)C(C)(C)O[C@H]2CC1` [SODWANONE T], the IC50 was 20 µM in assay [1]; greater than 30 µM in assay [2]; greater than 30 µM in assay [3]; greater than 30 µM in assay [4]; 20 µM in assay [5]; greater than 30 µM in assay [6]. The IC50 in assay [7] was greater than 30 µM.
With `C[C@H]1CC[C@@H]2OC(C)(C)[C@@H](O)CC=C2[C@@]1(C)CC[C@]1(C)[C@@H](C)CC[C@@H]2OC(C)(C)[C@@]3(O)CC[C@]21O3` [SODWANONE V], the IC50 was 15 µM in assay [1]; greater than 30 µM in assay [2]; 23 µM in assay [3]; 15 µM in assay [4]; 15 µM in assay [5]; greater than 30 µM in assay [6]. The compound also registered an IC50 in assay [7] greater than 30 µM.

For orientation: IC50 means the concentration that gives 50% inhibition. The low end stands for inhibition by little substance, the high end for a need for much substance.
